Compound activity deposited in PubChem by several laboratories.
CHOP inhibitor = inhibitors of CHOP promoter induction, primary screen, cell-based, unfolded protein response, luciferase reporter. CHO-K1 CHOP-promoter luciferase, tunicamycin-induced, 15-18 h. inhibition, % at 10 µM. 220,000 tested, 3.8% active. AID 2732, 2010;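 active = compounds that reduced the stress-induced luciferase reporter signal by more than about 70% of percent inhibition, limit read from the data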
XBP1 UPR activ = activators of adaptive XBP1 UPR arm, primary screen, cell-based, CHO-XBP1 luciferase reporter, luminescence, uHTS | IRE1-XBP1 UPR activation; percent of tunicamycin response, DMSO as zero | 330,000 tested, 0.33% active | activation, % at 20 µM;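 active = versus positive control, 20 µM dose yields 30% or more activation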
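Material: CHO-XBP1 cells stably carrying IRE1-XBP1-driven luciferase reporter | Medium: F12 with 10% serum | Compound dosing: 20 µM single concentration, DMSO 1% | Incubation: Overnight seeding at 37 °C, 6 h compound treatment at 37 °C | Detection: Steady-Glo luminescence read | Read-out basis: % activation of reporter signal versus tunicamycin and DMSO controls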
UPR CHOP act = activators of apoptotic CHOP UPR arm, primary screen, cell-based, CHO-CHOP luciferase reporter, luminescence, uHTS | UPR activation; percent of tunicamycin response over DMSO baseline | activation, % at 10 µM | 330,000 tested, 0.34% active;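 active = at 10 µM dose, activation of 40% or more, normalized to positive control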
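System: CHO-CHOP luciferase reporter cell line; amount: 500 cells/well; buffer or medium: F12 medium containing 10% fetal bovine serum; incubation: 6 h compound exposure at 37 °C after overnight seeding; measured by: luciferase luminescence after 10 min with Steady-Glo reagent; evaluation: % reporter activation, DMSO baseline versus tunicamycin full activation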
Beta2AR agonist = beta2AR agonists driving receptor internalization, primary screen, cell-based, FAP fluorogen, flow cytometry; Beta-2 adrenergic receptor (Homo sapiens), P07550; Am2.2-beta2AR cells; response, % (test concentration not listed); 340,000 tested, 0.43% active;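 active = response above a set limit, near 3 SD of response in nonfluorescent compounds, cut at about 42% in these data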
Dynein cargo inh = inhibitors of GR-EGFP nuclear translocation, primary screen, dynein cargo transport inhibitor project, imaging, high-content, 3617.4 mouse cells; test concentration mostly 20 µM; stimulated with dexamethasone, 1 µM; hits give low values; z-score, hits read low; 220,000 tested, 0.47% active; AID 1381, 2008;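 active = plate z-score of nuclear minus cytoplasmic receptor signal below a set negative limit, without overly bright fluorescence or cell loss, cut at about -3.5 in these data, passing the limit was not always enough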;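 note: z-score of nuclear minus cytoplasmic ring GR-EGFP intensity difference per well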
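Buffer or medium: tetracycline-free induction medium containing charcoal-stripped FBS / Reagent: dexamethasone agonist, 1.0 µM final, for 30 min / Technique: automated 10x imaging of fixed Hoechst-stained cells / Times: induction 48 h, compound 1 h, agonist 30 min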
pCIP destab = p/CIP-EGFP fusion destabilizers, primary screen, fluorescence, F442A cells. decrease of EGFP signal, % at 10 µM. 290,000 tested, 0.01% active. Q05BA5. 16 h;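 active = EGFP signal decrease of at least 30% at 10 µM or well 3 SD below plate mean, unless failing retest; inactive = the rest, including hits failing retest or dose response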
CHOP inh conf = retest of CHOP induction inhibitors, confirmation, cell-based; shares compounds with CHOP inhibitor; inhibition, % at 10 µM; CHO-CHOP promoter luciferase reporter, tunicamycin-induced, luminescence; 2,100 tested, 45% active;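 active = mean of three repeat readings of reporter signal inhibition above a set limit, cut at about 70% in these data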
CHOP UPR conf = activators of apoptotic CHOP UPR arm, confirmation, cell-based, CHO-CHOP luciferase reporter, single concentration. shares compounds with UPR CHOP act. CHO-CHOP cells, CHOP-luciferase reporter luminescence; percent of tunicamycin response, DMSO as zero. activation, % at 10 µM. 1,000 tested, 64% active. AID 463112, 2010; in the data active = activation above about 33%
UPR XBP1 confirm = IRE1-XBP1 UPR arm activators, confirmation, cell-based, CHO-XBP1 luciferase reporter, luminescence, single concentration. activation, % at 20 µM. shares compounds with XBP1 UPR activ. AID 485299, 2010. 1,000 tested, 63% active;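 active = reporter signal at least 30% of the positive control's activation in two or more of four replicate wells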
Of the large screens only hits and unclear results are named; the others gave an inactive call (follow-up assays come after a bar, where shown). The full list was thinned out, with hits kept by preference.

CC(C)C(=O)NNC(=O)c1cc2sccc2s1	none
Cc1cc(C(=O)N/N=C/c2ccco2)n[nH]1	none
Nc1nc(SCc2ccc(Cl)cc2Cl)nc2nc3c(cc12)CCCC3	CHOP inhibitor 103, XBP1 UPR activ 59 | CHOP inh conf inactive | UPR XBP1 confirm 133
O=C(O)C(=Cc1cccc([N+](=O)[O-])c1)c1ccc(Cl)cc1	none (no result: CHOP inhibitor, XBP1 UPR activ, UPR CHOP act, Dynein cargo inh, pCIP destab)
Cc1ccc2nsnc2c1NC(=O)c1ccc(-c2cc(Cl)ccc2Cl)o1	CHOP inhibitor 101, XBP1 UPR activ 96 | CHOP inh conf inactive | UPR XBP1 confirm 104
CC(C)CCn1c(=O)c(C(=O)N/N=C/c2cccc(F)c2)c(O)c2ccccc21	CHOP inhibitor 106, XBP1 UPR activ 37 | CHOP inh conf 90 | UPR XBP1 confirm inactive
COc1ccc(-c2cc(C(F)(F)F)nc(SCC(=O)Nc3ccc4c(c3)OCO4)n2)cc1	CHOP inhibitor 99, XBP1 UPR activ 55 | CHOP inh conf inactive | UPR XBP1 confirm inactive
CC(/C=C/c1ccc(N(C)C)cc1)=N\N=C1\NC(=O)CC(C(=O)Nc2ccccc2)S1 (stereo unspecified)	none
CCN1/C(=C/C=C/C=C/C=C/c2sc3ccccc3[n+]2CC)Sc2ccccc21	none (no result: CHOP inhibitor, Dynein cargo inh)
Cc1ccc(-c2nc(CS(=O)(=O)CC(=O)N3CCCCCC3)c(C)o2)cc1	none
CC(C)CC(NC(=O)c1ccc(Cl)cc1)C(=O)OCC(=O)c1ccc2c(c1)NC(=O)CO2 (stereo unspecified)	CHOP inhibitor 107, XBP1 UPR activ 49 | CHOP inh conf 74 | UPR XBP1 confirm 99
O=S(=O)(NCc1ccccc1)c1ccc(Cl)cc1	none
CCCn1c(SCc2nc3sc(C)c(C)c3c(=O)[nH]2)nc2ccccc2c1=O	CHOP inhibitor 106, XBP1 UPR activ 78 | CHOP inh conf inactive | UPR XBP1 confirm 180
CCNC(=O)c1c(NC(=O)c2cc(-c3cc(C)ccc3O)n[nH]2)sc2c1CCCC2	CHOP inhibitor 101, XBP1 UPR activ 42 | CHOP inh conf 106 | UPR XBP1 confirm 75
COc1ccc(NC(=O)c2cc3c(=O)n(C)c4ccccc4c3n2C)cc1Cl	CHOP inhibitor 101, XBP1 UPR activ 32 | CHOP inh conf inactive | UPR XBP1 confirm 72
CCCCNC(=O)c1ccc(Cn2c(=S)[nH]c3c([nH]c4ccc(OC)cc43)c2=O)cc1	CHOP inhibitor 105, XBP1 UPR activ 41 | CHOP inh conf inactive | UPR XBP1 confirm 64
CCOc1ccc(-c2nnc(SCC(=O)Nc3ccc4c(c3)c3ccccc3n4CC)n2N)cc1	CHOP inhibitor 98, XBP1 UPR activ 216, UPR CHOP act 116 | CHOP inh conf inactive | CHOP UPR conf 47 | UPR XBP1 confirm 191
O=C(CSc1nnc(-c2ccc(F)cc2)n1CC1CCCO1)NCc1ccco1 (stereo unspecified)	none (no result: CHOP inhibitor, Dynein cargo inh)
COc1cc([N+](=O)[O-])cc(/C=N/NC(=O)c2ccc(NC(=O)c3ccc(C)cc3)cc2)c1O	CHOP inhibitor 105, XBP1 UPR activ 38, UPR CHOP act 49 | CHOP inh conf inactive | CHOP UPR conf 64 | UPR XBP1 confirm 44
CCOC(=O)c1c(NC(C)=O)sc2c(OCC(O)CNC(C)(C)C)c(Br)ccc12 (stereo unspecified)	CHOP inhibitor 105, XBP1 UPR activ 62 | CHOP inh conf inactive | UPR XBP1 confirm 111
Cc1ccc(N=Cc2c(O)n(-c3ccc4c(c3)OCO4)c(=O)c3ccccc23)cc1	CHOP inhibitor 102, XBP1 UPR activ 35 | CHOP inh conf inactive | UPR XBP1 confirm 27
COc1cccc(C(=O)CSc2nc3ccccc3n2CC(=O)N(C(C)C)C(C)C)c1	none
O=c1[nH]c(NCCO)nc2c1C1(CCCC1)Cc1ccccc1-2	none
C=CCN1C(=O)CSC1=Nc1ccc(O)cc1	none
N#CC1(NC(=O)COC(=O)C2=COCCO2)CCCCC1	none (no result: CHOP inhibitor, Beta2AR agonist, Dynein cargo inh, pCIP destab)
Cc1ccc(-c2cc(C(=O)Nc3sc4c(c3C(=O)NCc3ccco3)CCC4)[nH]n2)c(O)c1	none
CC(C)(C)NC(=O)NC(=O)CSc1ccc(S(=O)(=O)N2CCCCC2)cn1	none (no result: CHOP inhibitor, Dynein cargo inh, pCIP destab)
COc1ccc(C(O)C(CC(=O)NCCCOC(C)C)C(=O)NCCCOC(C)C)cc1OC (stereo unspecified)	none
CCC1(O)CC2CN(CCc3c([nH]c4ccccc34)[C@@](C(=O)OC)(c3cc4c(cc3OC)N(C=O)C3[C@]45CCN4CC=C[C@@](CC)([C@@H](OC(C)=O)[C@]3(O)C(=O)OC)[C@H]45)C2)C1 (stereo partly specified)	none (no result: XBP1 UPR activ, UPR CHOP act, Beta2AR agonist, Dynein cargo inh, pCIP destab)
CC12CCC=CC1=C(C=O)C1C2CCC2(C)C(O)CCC12 (stereo unspecified)	none (no result: CHOP inhibitor, XBP1 UPR activ, UPR CHOP act, Dynein cargo inh, pCIP destab)
C=CCn1c(O)c(C2=c3ccccc3=NC2=O)sc1=Nc1ccc(O)cc1	CHOP inhibitor 104, XBP1 UPR activ 34 | CHOP inh conf inactive | UPR XBP1 confirm 32
Cc1ccc2[nH]c(O)c(N=Nc3ccccc3[N+](=O)[O-])c2c1	none (no result: CHOP inhibitor, XBP1 UPR activ, UPR CHOP act, Dynein cargo inh, pCIP destab)
O=C(Cn1c2ccc(F)cc2c2nc3n(c(=O)c21)CCS3)Nc1ccc(Cl)cc1F	CHOP inhibitor 96, XBP1 UPR activ 82 | CHOP inh conf inactive | UPR XBP1 confirm 34
COc1ccc(OC)c2sc(NC(=O)c3ccc(Cl)s3)nc12	CHOP inhibitor 103, XBP1 UPR activ 97 | CHOP inh conf 86 | UPR XBP1 confirm inactive
COc1ccc(Cl)c2c1[nH]c1nc(SCc3ccccn3)nnc12	none
CCc1nc(N=Nc2c(O)[nH]c3ccccc23)c2c3c(sc2n1)CCC3	CHOP inhibitor 101, XBP1 UPR activ 35, UPR CHOP act 94 | CHOP inh conf inactive | CHOP UPR conf 76 | UPR XBP1 confirm 168
COc1ccc(-c2nn(-c3ccccc3)cc2/C=N/N2C(=O)CSC2=S)cc1	CHOP inhibitor 112, XBP1 UPR activ 39 | CHOP inh conf 77 | UPR XBP1 confirm 27
N[C@@H](CC(=O)O)C(=O)O	none (no result: XBP1 UPR activ, UPR CHOP act, Beta2AR agonist, Dynein cargo inh, pCIP destab)
CCCCCOc1ccc(C2C(C(=O)c3ccc(C)o3)=C(O)C(=O)N2c2cc(C)on2)cc1 (stereo unspecified)	none (no result: CHOP inhibitor, Dynein cargo inh)
